Source: ChEMBL document CHEMBL1137753, “Insecticidal heterolignans--tubuline polymerization inhibitors with activity against chewing pests” (Bioorg Med Chem, 2009)
Active and inactive are the calls of the source. Unless noted, the rule behind the calls is not given here.

Tests used:
[1] = test system: Spodoptera frugiperda; assay: Insecticidal activity against Spodoptera frugiperda larvae in disk of maize leaf at 500 g/ha treated as spray; format: functional, organism-based
Summary of the method: (§1)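 The same acetone/DMF/emulsifier formulation, diluted in emulsifier-containing water, was sprayed onto maize leaf disks. Dried disks were infested with fall armyworm larvae and mortality was assessed after a set time. "+" denotes ≥80% larvae killed; n.a. denotes no larvae killed.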

[2] = test system: Phaedon cochleariae; assay: Insecticidal activity against Phaedon cochleariae larvae in disk of Chinese cabbage leaf treated as spray; format: functional, organism-based
[3] = test system: Phaedon cochleariae; assay: Insecticidal activity against Phaedon cochleariae larvae in disk of Chinese cabbage leaf at 100 g/ha treated as spray; format: functional, organism-based
Summary of the method: (§2)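 This was sprayed on Chinese cabbage leaf disks. Once dry, disks were infested with mustard beetle larvae and mortality was scored after a set time. "+" denotes ≥80% larvae killed; n.a. denotes none killed.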

[4] = test system: Spodoptera frugiperda; assay: Insecticidal activity against Spodoptera frugiperda larvae in disk of maize leaf at 100 g/ha treated as spray; format: functional, organism-based; summary of the method: as §1
[5] = test system: Phaedon cochleariae; assay: Insecticidal activity against Phaedon cochleariae larvae in disk of Chinese cabbage leaf at 500 g/ha treated as spray; format: functional, organism-based; summary of the method: as §2
[6] = test system: Spodoptera frugiperda; assay: Insecticidal activity against Spodoptera frugiperda larvae in disk of maize leaf treated as spray; format: functional, organism-based
[7] = test system: Phaedon cochleariae; assay: Insecticidal activity against Phaedon cochleariae larvae in disk of Chinese cabbage leaf at 20 g/ha treated as spray; format: functional, organism-based; summary of the method: as §2
[8] = test system: Sf9; assay: Cytotoxicity against Spodoptera frugiperda Sf9 cells assessed as chromatin condensation at 3 ppm after 48 hrs by fluorescence microscopy; format: functional, cell-based
Summary of the method: (§3)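 Sf9 or CHO cells were seeded in chamber slides the day before treatment and exposed to compound for 48 h. They were then PBS-washed, fixed in ice-cold methanol for 10 min on ice, and rinsed with acetone. After rehydration in PBS, cells were stained with 2 µM DAPI for 30 min. Nuclei were examined by fluorescence microscopy (×40) for chromatin condensation or fragmentation.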

[9] = test system: CHO; assay: Cytotoxicity against CHO cells assessed as chromatin condensation after 24 hrs by fluorescence microscopy; format: cell-based, Cricetulus griseus; settings: chinese hamster
[10] = test system: CHO; assay: Cytotoxicity against CHO cells assessed as chromatin condensation after 48 hrs by fluorescence microscopy; format: cell-based, Cricetulus griseus; settings: chinese hamster; summary of the method: as §3
[11] = species on record: Bos taurus; assay: Inhibition of bovine tubulin polymerization
Summary of the method: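 Tubulin (>99% pure, 300 µg/sample) was suspended at 4 °C in G-PEM buffer (80 mM PIPES, 2 mM MgCl2, 0.5 mM EGTA, 1.0 mM GTP, pH 6.9) plus 5% glycerol, with or without compound. Colchicine and taxol served as standards. Polymerization at 37 °C was followed as absorbance at 340 nm every 1 min for up to 60 min.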

Compound	Activity [1]	Activity [3]	Activity [4]	further results
O=C1OCC2=C1C(c1cc(Br)cs1)c1cc3c(cc1N2)OCO3 (configuration not stated)	Active	–	–	Activity [2]: inactive
COc1ccc2c(c1OC)OC1=C(C(=O)OC1)C2c1cc(Cl)cc(Cl)c1 (configuration not stated)	Active	–	–	Activity [2]: inactive
COc1cc(OC)cc(C2C3=C(Nc4cc5c(cc42)OCO5)C(C)OC3=O)c1 (configuration not stated)	Active	Active	–	–
Cc1cc(C)cc(C2C3=C(COC3=O)Nc3cc4c(cc32)OCO4)c1 (configuration not stated)	–	Active	–	–
N#CCOc1cccc(C2C3=C(COC3=O)Nc3cc4c(cc32)OCO4)c1 (configuration not stated)	–	–	Active	Activity [5]: Active
COc1cc(OC)cc(C2C3=C(CC(C)OC3=O)Nc3cc4c(cc32)OCO4)c1 (configuration not stated)	Active	–	–	Activity [5]: Active
CN1OC(C)(C)C2=C(C1=O)C(c1cccc(Cl)c1)c1cc3c(cc1N2)OCO3 (configuration not stated)	Active	–	–	Activity [2]: inactive
COc1ccc2c(c1)C(c1cc(OC)c(OC)c(OC)c1)C1=C(COC1=O)N2 (configuration not stated)	–	–	–	Activity [6]: inactive; Activity [7]: Active
COc1cc(OC)cc(C2C3=C(COC3=O)Nc3cc4c(cc32)OCCO4)c1 (configuration not stated)	–	–	Active	Activity [5]: Active
COc1cc(C2C3=C(COC3=O)Nc3cc4c(cc32)OCO4)ccc1Cl (configuration not stated)	Active	–	–	Activity [5]: Active
COc1ccc(C2C3=C(COC3=O)Nc3cc4c(cc32)OCO4)cn1 (configuration not stated)	Active	–	–	Activity [5]: Active
O=C1OCC2=C1C(c1cccc(Cl)c1)c1cc3c(cc1N2)OCO3 (configuration not stated)	–	–	Active	Activity [5]: Active
O=C1OCC2=C1C(c1cc(Br)cc(Br)c1)c1cc3c(cc1N2)OCO3 (configuration not stated)	–	–	Active	Activity [2]: inactive
O=C1OCC2=C1C(c1cc(C(F)(F)F)cc(Cl)c1F)c1cc3c(cc1N2)OCO3 (configuration not stated)	–	–	Active	Activity [7]: Active
O=C1OCC2=C1C(c1cccc(C(F)(F)F)c1)c1cc3c(cc1N2)OCO3 (configuration not stated)	–	Active	Active	–
N#Cc1cccc(C2C3=C(COC3=O)Nc3cc4c(cc32)OCO4)c1 (configuration not stated)	Active	–	–	Activity [2]: inactive

Compound	Activity [1]	Activity [3]	Activity [4]	further results
O=C1OCC2=C1C(c1ccc(F)c(Cl)c1)c1cc3c(cc1N2)OCO3 (configuration not stated)	–	–	Active	Activity [2]: inactive
CC1CC2=C(C(=O)O1)C(c1cccc(Cl)c1)c1cc3c(cc1N2)OCO3 (configuration not stated)	–	Active	Active	–
COc1cc(C2C3=C(COC3=O)Nc3cc4c(cc32)OC(F)(F)O4)cc(OC)c1OC (configuration not stated)	–	Active	–	Activity [6]: inactive
COc1cc(C2C3=C(COC3=O)Nc3cc4c(cc32)OCO4)cc(SC)c1OC (configuration not stated)	–	Active	–	Activity [6]: inactive
CCOc1cc2c(cc1C)C(c1cc(OC)cc(OC)c1)C1=C(COC1=O)N2 (configuration not stated)	–	Active	–	Activity [6]: inactive
COc1cc(C2C3=C(COC3=O)Nc3cc4c(cc32)OCO4)cc(Br)c1OC (configuration not stated)	–	Active	–	Activity [6]: inactive
O=C1OCC2=C1C(c1cc(Cl)cc(Cl)c1)c1cc3c(cc1N2)OCO3 (configuration not stated)	–	Active	–	–
COc1cc(OC)cc(C2C3=C(COC3=O)Nc3cc4c(cc32)OCCCO4)c1 (configuration not stated)	–	–	Active	Activity [5]: Active
COc1cc(C2C3=C(COC3=O)Nc3cc4c(cc32)OCO4)cc(O)c1OC (configuration not stated)	–	Active	–	Activity [6]: inactive
COc1cc(OC)cc(C2C3=C(COC3=O)Nc3cc(OC(C)C)ccc32)c1 (configuration not stated)	Active	–	–	Activity [8]: Active; Activity [9]: Toxic; Activity [2]: inactive; Activity [10]: Toxic
CC(=O)O[C@H]1C(=O)[C@@]2(C)[C@H]([C@H](OC(=O)c3ccccc3)[C@]3(O)C[C@H](OC(=O)[C@H](O)[C@@H](NC(=O)c4ccccc4)c4ccccc4)C(C)=C1C3(C)C)[C@]1(OC(C)=O)CO[C@@H]1C[C@@H]2O	–	–	–	inhibition [11]: inactive
COc1cc(OC)cc(C2C3=C(COC3=O)Nc3c2ccc(C)c3C)c1 (configuration not stated)	–	Active	Active	–
COc1cc(OC)cc(C2C3=C(COC3=O)Nc3cc(OC)c(C)cc32)c1 (configuration not stated)	Active	–	–	Activity [7]: Active
COc1cc(OC)cc(C2C3=C(COC3=O)Nc3cc(OC4CC4)ccc32)c1 (configuration not stated)	–	–	Active	Activity [5]: Active
COc1c(Cl)cc(C2C3=C(COC3=O)Nc3cc4c(cc32)OCO4)cc1Cl (configuration not stated)	–	Active	Active	–
